# Measured values reported in paper PMC11720871 (Results in chemistry, 2024).
# Like-named read-outs stand apart in the source and are kept apart here.
# Tests used:
# [1] = test system: breast cancer MCF-7 cells; details: single agent; cited from earlier work
# [2] = test system: MDA-MB-231 VIM RFP cells; assay: CCK-8 viability assay, cancer cells; format: cell-based, human; details: read-out: IC50 Cancer MDA-MB-231 VIM RFP
# In short: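 MDA-MB-231 VIM RFP cells were grown in EMEM with 10% FBS, 0.01 mg ml−1 insulin, 10 μg ml−1 blasticidin S and 1% pen/strep at 37 °C, 5% CO2. Cells were seeded at 1.5 × 10^4 cells/well and exposed to 0–100 μM test compound, alone or with a fixed 50 μM BBC, for 24, 48 or 72 h. WST-8 (CCK-8) absorbance was read at 450 nm, and IC50 was taken from concentration–viability curves.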
# [3] = test system: MCF-10A cells; assay: CCK-8 viability assay, non-cancer cells; format: cell-based, human; details: read-out: IC50 Non-cancer MCF-10A
# [4] = test system: Caspase 3/7 in MDA-MB-231 VIM RFP cells; assay: Caspase-Glo 3/7 luminescence assay; format: cell-based, human; details: complex 20 μM and/or BBC 50 μM, 24 h
# In short: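 Cells were seeded at 1.5 × 10^4 cells/well and treated for 24 h with 20 μM complex and/or 50 μM BBC. Caspase-Glo 3/7 reagent was added and luminescence read. Mean ± SE, n = 3.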
# [5] = test system: MDA-MB-231 VIM RFP cells; assay: Cell cycle analysis by flow cytometry; format: cell-based, human; details: complex 20 μM and/or BBC 50 μM, 24 h
# In short: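 Cells were plated at 1 × 10^6 cells/mL in 6-well plates and treated 24 h with 20 μM complex and/or 50 μM BBC. They were washed in PBS, fixed in ice-cold 70% EtOH at 4 °C for 2 h, washed again and stained with DAPI. Flow cytometry read at 450/50 nm, and G1, S and G2 fractions were gated. Triplicate; mean + std. err.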
# [6] = test system: p-MLKL in MDA-MB-231 VIM RFP cells; assay: Western blot analysis of p-MLKL; format: cell-based, human; details: complex 20 μM and/or BBC 50 μM, 24 h; relative to GAPDH
# In short: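 Cells were plated at 1 × 10^6 cells/mL in 6-well plates and treated 24 h with 20 μM complex and/or 50 μM BBC. RIPA lysates were BCA-normalised, and equal protein was run on 10% SDS-PAGE (100 V, 2 h) and transferred to nitrocellulose (60 V, 90 min). After TBS blocking for 30 min, p-MLKL and GAPDH primaries were applied overnight at 4 °C, then Alexa Fluor Plus 488 secondary for 1 h at RT. Band densitometry was expressed relative to GAPDH.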
# [7] = test system: BT549 cells; details: 48 h of treatment; cited from earlier work
# [8] = test system: prostate cancer PC3 cells; details: cited from earlier work
# [9] = test system: MDA-MB-231 cells; details: 48 h of treatment; cited from earlier work
# [10] = test system: human cervical cancer HeLa cells; details: cited from earlier work
# [11] = test system: non-cancer human prostate epithelial cells; details: berberine 10–100 μM; cited from earlier work
# [12] = test system: pregnant rats; details: high dose (500–600 times more than human dosage); cited from earlier work
compound,measurement,setting,value
N.N.[Cl][Pt][Cl] [Cisplatin],IC50,[1],49.5 ± 1.62 µM
same,IC50,"[2]; 24 h incubation, CCK-8",28.1 ± 2.4 µM
same,IC50,"[2]; 48 h incubation, CCK-8",24.7 ± 2.6 µM
same,IC50,"[2]; 72 h incubation, CCK-8",22.2 ± 1.8 µM
same,IC50,"[3]; 24 h incubation, CCK-8",41.2 ± 1.9 µM
same,IC50,"[3]; 48 h incubation, CCK-8",34.2 ± 2.7 µM
"COc1ccc2cc3[n+](cc2c1OC)CCc1cc2c(cc1-3)OCO2 [Berberine chloride (BBC), berberine chloride]",Caspase 3/7 activity (luminescence),[4],activation in caspase 3/7
same,Fraction of cells in G2 phase,[5],33.8%
same,"p-MLKL level, western blot",[6],low level of p-MLKL
same,IC50,"[2]; Homo sapiens, MDA-MB-231, 24 h",48.3 ± 2.4 µM
same,IC50,"[2]; Homo sapiens, MDA-MB-231, 48 h",31.8 ± 2.6 µM
same,IC50,"[2]; Homo sapiens, MDA-MB-231, 72 h",25.6 ± 1.9 µM
same,IC50,"[3]; Homo sapiens, MCF-10A, 24 h",> 100 µM
same,IC50,"[3]; Homo sapiens, MCF-10A, 48 h",> 100 µM
same,IC50,"[3]; Homo sapiens, MCF-10A, 72 h",92.3 ± 1.4 µM
COc1ccc2cc3[n+](cc2c1OC)CCc1cc2c(cc1-3)OCO2 [berberine],IC50,[7],16.575 ± 1.219 µg/mL
same,Cell cycle arrest,[8]; 10 μM,induced G0/G1 cell cycle arrest
same,Cell cycle arrest,[8]; 50 μM,inhibited the cell cycle at G2/M phase
same,IC50,[9],18.525 ± 6.139 µg/mL
same,Enhancement of toxicity of berberine when combined with cisplatin,[10]; berberine 50 μg/mL combined with 5 μM of cisplatin,around 54%
same,Cytotoxic effect,[10]; dose of 50 μg/mL,significant cytotoxic effect
same,Cytotoxic effect,[11],did not show a significant cytotoxic effect
same,IC50,[1],52.2 ± 1.59 µM
same,Reproductive toxicity,[12],no significant reproductive toxicity
